Positions of bridges follow the written chain, without caps; N, C: chain ends. Residues, ends and D or L forms follow the SMILES beside them.
These compounds were tested against T1, Accessory gene regulator protein A (Staphylococcus aureus, UniProt P0A0I7) (assay: Inhibition of AGR quorum sensing system in methicillin-resistant Staphylococcus aureus AH2759 incubated for 15 hrs by P3-LUX reporter gene assay).
T1 sequence (P0A0I7 whole entry): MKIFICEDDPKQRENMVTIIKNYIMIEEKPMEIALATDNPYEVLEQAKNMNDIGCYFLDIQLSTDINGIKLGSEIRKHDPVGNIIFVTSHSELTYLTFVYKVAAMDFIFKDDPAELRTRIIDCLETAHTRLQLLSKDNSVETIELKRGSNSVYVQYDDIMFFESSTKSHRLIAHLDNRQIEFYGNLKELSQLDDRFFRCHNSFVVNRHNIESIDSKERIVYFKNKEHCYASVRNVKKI
In short: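 S. aureus AH2759 (USA300 LAC, plasmid agr P3-luxABCDE) grown overnight in TSB with chloramphenicol 10 μg/mL, then diluted to a final 1:500. Compounds were added at 0.1–1000 μM final with 1% DMSO. Incubated at 37 °C with 250 rpm shaking. OD600 and luminescence were read hourly from 15 h. IC50 came from a weighted four-parameter logistic fit of OD-normalized luminescence; growth-delayed wells were excluded. AIP-2 (2–500 nM) was the control.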

`O=C1c2cc(O)cc(O)c2C(=O)c2c(O)cc(CO)cc21` and `C[C@H](O)Cc1cc(O)c2c(c1)C(=O)c1cc(O)cc(O)c1C2=O` are within 1.5-fold of each other in IC50: 8.1 µM for the first, 8.9 µM for the second.

`CC(=O)Cc1cc(O)c2c(c1)C(=O)c1cc(O)cc(O)c1C2=O` and `Cc1cc(O)c2c(c1)C(=O)c1cc(O)cc(O)c1C2=O` [1,3,8-trihydroxy-6-methylanthra-9,10-quinone] are within 1.5-fold of each other in IC50: 19.8 µM for the first, 17.1 µM for the second.

`C[C@@H](O)[C@@H](O)c1cc(O)c2c(c1)C(=O)c1cc(O)cc(O)c1C2=O` and `CC(=O)C(O)c1cc(O)c2c(c1)C(=O)c1cc(O)cc(O)c1C2=O` (stereo not given) are within 1.5-fold of each other in IC50: 26.5 µM for the first, 30.1 µM for the second.

Going from `O=C(O)c1cc(O)c2c(c1)C(=O)c1cc(O)c(O)c(O)c1C2=O` to `O=C(O)c1cc(O)c2c(c1)C(=O)c1cc(O)c(Cl)c(O)c1C2=O` [6-chloro-4,5,7-trihydroxy-9,10-dioxo-9,10-dihydroanthracene-2-carboxylic acid], the IC50 falls from 120 µM to 37.8 µM (3.2-fold). The second is the more potent here.

Going from `CC(C)C[C@@H]1NC(=O)[C@H](CO)NC(=O)[C@H](CO)NC(=O)[C@@H](NC(=O)[C@H](C)NC(=O)[C@H](CC(N)=O)NC(=O)[C@@H](NC(=O)CN)C(C)C)CSC(=O)[C@H](Cc2ccccc2)NC1=O` (H-GVNACSSLF; thioester 5-C) to `O=C(O)c1cc(O)c2c(c1)C(=O)c1cc(O)cc(O)c1C2=O` [MLS000876948], the IC50 rises from 0.012 µM to 30.6 µM (2600-fold).
